# This is a sample that favours compounds with a hit; in the whole collection about 3.3% have one here.
# ABCB6 inh MLPCN – human ABCB6 transporter inhibition. Q9NP58. K562-ABCB6 porphyrin accumulation, flow cytometry, 1 h; stronger effect = lower value. fluorescence ratio to DMSO, % at 10 µM. 360,000 compounds, 0.19% hits. AID 602162;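 active = fluorescence ratio to DMSO below 75%, the collection mean minus 3 SD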;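 also: signal is porphyrin accumulated inside mitochondria; 100% equals median channel fluorescence of DMSO control wells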
# AHR act – activates the human aryl hydrocarbon receptor; activation, % at 5 µM; AHR-responsive luciferase reporter cells, luminescence; AID 2796; 320,000 compounds, 2.5% hits; P35869; in the data active = activation above about 47%;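 also: 0% = vehicle wells and 100% = reference agonist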
# Target sequence (P35869 whole entry, looked up): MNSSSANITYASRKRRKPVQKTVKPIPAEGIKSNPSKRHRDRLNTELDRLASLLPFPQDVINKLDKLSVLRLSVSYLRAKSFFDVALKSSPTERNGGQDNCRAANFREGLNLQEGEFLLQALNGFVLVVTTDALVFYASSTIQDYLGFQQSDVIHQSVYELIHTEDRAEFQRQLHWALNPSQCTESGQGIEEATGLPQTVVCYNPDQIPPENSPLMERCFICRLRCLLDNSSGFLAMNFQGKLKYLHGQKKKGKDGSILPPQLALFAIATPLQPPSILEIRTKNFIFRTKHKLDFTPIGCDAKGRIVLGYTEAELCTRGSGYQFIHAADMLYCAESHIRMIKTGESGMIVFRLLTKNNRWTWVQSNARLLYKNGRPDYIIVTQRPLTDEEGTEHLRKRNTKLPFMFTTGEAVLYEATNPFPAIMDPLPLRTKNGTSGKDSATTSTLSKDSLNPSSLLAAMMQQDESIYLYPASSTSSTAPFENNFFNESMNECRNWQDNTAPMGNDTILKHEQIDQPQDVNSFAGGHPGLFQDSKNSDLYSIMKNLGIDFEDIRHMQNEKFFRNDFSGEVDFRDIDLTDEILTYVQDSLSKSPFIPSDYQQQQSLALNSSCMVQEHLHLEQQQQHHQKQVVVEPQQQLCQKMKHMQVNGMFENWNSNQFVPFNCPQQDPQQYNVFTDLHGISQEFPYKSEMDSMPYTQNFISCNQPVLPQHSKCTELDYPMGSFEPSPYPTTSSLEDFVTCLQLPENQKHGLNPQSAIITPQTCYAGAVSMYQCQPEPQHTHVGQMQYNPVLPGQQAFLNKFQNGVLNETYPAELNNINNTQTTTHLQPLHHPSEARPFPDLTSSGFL
# STAT3 activator – STAT3 signaling activation | U3A cells, IL-6 STAT3-luciferase reporter, luminescence; 100% = signal with IL-6 EC80 alone | activation (% of control), % at 5.6 µM | 190,000 compounds, 0.91% hits | AID 871;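 active = activation above the screen-wide mean of compound activation plus 3 SD, cut at about 130% in these data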;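 also: 0% = background luminescence of wells with medium and substrate only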
#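 Test system: human U3A cells carrying STAT3-luciferase construct; control set: IL-6-only wells as 100% reference; timing: compound pre-incubation 1 h before IL-6, then 6 h stimulation at 37 °C; also added: IL-6 stimulus at 33 ng/mL final; evaluation: % activation versus median of IL-6-stimulated wells; detection: reporter luminescence signal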
# GAA850 FXN act – frataxin GAA850 promoter activation. activation, % at 6 µM. 360,000 compounds, 0.56% hits. AID 540364. HEK293 lucGAA850 FXN promoter luciferase reporter, 24 h; percent of 10 µM SAHA response;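 active = activation above the average of all compounds screened plus 3 SD, cutoff fixed separately per campaign, cut at about 7.5% in these data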;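 also: 0% = DMSO wells and 100% = 10 µM SAHA wells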
# GAA30 counter – GAA30 FXN promoter activation counter-screen | shares compounds with GAA850 FXN act | HEK293 lucGAA30 FXN promoter luciferase, 24 h; DMSO = 0%, 5 µM ipriflavone = 100% | activation, % at 6 µM | 1,900 compounds, 66% hits | AID 588350;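 active = mean activation above the mean of solvent-only control wells plus 3 SD, cut at about 22% in these data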;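 also: counterscreen of GAA850 promoter hits where activity marks nonselective or luminescence artifacts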
# FXN GAA850 conf – GAA850 FXN promoter activation confirmation; shares compounds with GAA850 FXN act; HEK293 lucGAA850 FXN promoter luciferase reporter, 24 h; 100% = activation by SAHA; activation, % at 6 µM; 1,900 compounds, 86% hits; AID 588351;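 active = mean activation above a set limit taken from the primary screen, cut at about 8% in these data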;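 also: 0% = DMSO wells and 100% = 10 µM SAHA wells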
# The depositor's hits bear a star; i = inactive; . = no result given.
SMILES,ABCB6 inh MLPCN,AHR act,STAT3 activator,GAA850 FXN act,GAA30 counter,FXN GAA850 conf
Cc1ccc([N+](=O)[O-])cc1-c1ccc(/C=C(\C#N)c2[nH]nc(N)c2C#N)o1,93,29,111,8.7*,48*,20*
Cc1c(O)ccc(/C=N/Nc2nc(-c3cccnc3)nc3ccccc23)c1O,103,27,.,-2,.,.
NC(Cc1ccc(C(F)(F)F)cc1)c1csc(NC(=O)Nc2ccccc2Oc2ccccc2)n1 (stereo not drawn),98,.,.,12*,-20,8.2*
O=C1CC(c2ccco2)Sc2nc3ccccc3n21 (stereo not drawn),102,20,119,8.3*,84*,22*
CCN1CCN(C(=O)NC2CC(=O)N(c3ccc(OC)cc3)C2)CC1 (stereo not drawn),100,-1,99,0,.,.
Cc1ccc(C(=O)Nc2cnc3ccccn3c2=O)cc1,96,21,87,8.3*,100*,31*
Cc1ccc(C(=O)Oc2oc(-c3ccco3)nc2C=Nc2ccc(Cl)cc2)cc1,94,21,75,2,.,.
Cc1sc(N)nc1-c1ccc(Oc2ccccc2)cc1,92,4,.,8.8*,63*,25*
COc1ccc(C(=O)Nc2cc(OCc3ccccc3)c(Cl)cc2Cl)cc1,99,28,87,-1,.,.
O=C(NCc1cccs1)C1Cc2c(-c3ccc(Cl)cc3)ccnc2O1 (stereo not drawn),105,.,.,-3,.,.
O=C(N/N=C/c1ccc2c(c1)OCO2)c1cc(-c2ccco2)nc2ccccc12,96,.,.,-3,.,.
CC(C)(C)c1ccc(OCCn2ccccc2=O)cc1,94,1,94,8.5*,100*,41*
CC(=O)Nc1ccc(NC(=S)NC(=O)c2oc3ccccc3c2C)cc1,104,18,94,-1,.,.
COc1ccccc1C(=O)NCCC(=O)NCCC12CC3CC(CC(C3)C1)C2,90,-2,.,8.1*,21,14*
COc1ccccc1N(C)S(=O)(=O)c1ccc(Cl)c(C(=O)NCC2(N(C)C)CCCCC2)c1,97,1,.,12*,25*,4
O=Cc1ccc(N2CCCC2)c([N+](=O)[O-])c1,93,1,97,0,.,.
N#C/C(=C/C1=C(N2CCOCC2)C(=C/c2ccc(Cl)cc2)/CC1)C(=O)Nc1ccccc1F,i,.,.,1,.,.
O=c1[nH]nc(CNc2ccc(OC(F)(F)F)cc2)c2ccccc12,98,3,89,9.0*,40*,20*
COc1cc(/C=N/Nc2ncnc3sc4c(c23)CCC4)ccc1O,102,.,94,20*,67*,20*
Cc1nc(N2N=C(c3ccc(Cl)cc3)CC2c2ccco2)sc1C(=O)N(C)C (stereo not drawn),97,27,98,11*,26*,22*
CCOc1ccc(S(=O)(=O)Nc2ccccc2C(=O)Nc2ccccc2N2CCOCC2)cc1,96,1,96,8.3*,19,11*
CCOC(=O)c1cnc2c(ccc3ccccc32)c1NCCN(C)C,107,-1,.,8.4*,23*,17*
COC(=O)N=Nc1c(O)[nH]c2ccc(Br)cc12,86,70*,.,10*,144*,32*
CC[C@@]1(C(=O)OC)N[C@H](CN(C)C(=O)Nc2ccc(Cl)cc2)[C@@H]2C(=O)N(Cc3ccccc3)C(=O)[C@@H]21,97,1,.,17*,22,11*
CC1=CN2C(=N)/C(=C/c3ccc([N+](=O)[O-])o3)C(=O)N=C2S1,803,6,109,12*,-55,-17
SMILES,ABCB6 inh MLPCN,AHR act,STAT3 activator,GAA850 FXN act,GAA30 counter,FXN GAA850 conf
Nc1ccccc1Nc1cccc(C(F)(F)F)c1,114,3,92,8.7*,-1,9.6*
COc1cc2c(cc1OC)/C(=C/C(=O)c1ccc([N+](=O)[O-])c(C)c1)NCC2,92,.,.,4,.,.
Cc1c(C(=O)NCc2ccco2)sc2nc(-c3ccccc3)cn12,94,7,94,18*,56*,29*
NC(Cc1ccc(F)cc1)c1csc(Nc2ccc(C(F)(F)F)cn2)n1 (stereo not drawn),97,.,.,0,.,.
Cc1ccc2nc(/C(C#N)=C\c3ccc([N+](=O)[O-])o3)[nH]c2c1,893,33,99,8.1*,-52,-13
N#C/C(=C/c1ccco1)c1nc2ccccc2s1,91,30,95,7.7*,142*,45*
CS(=O)(=O)c1ccc(C(=O)OCC(=O)Nc2cccnc2Cl)cc1[N+](=O)[O-],104,2,.,8.0*,31*,20*
CC1=CC(C)(C)N2C(=O)C3(C(C#N)=C(N)OC4=C3C(=O)CC(C)(C)C4)c3c(C)c(C)cc1c32 (stereo not drawn),104,23,99,0,.,.
O=C(NCc1ccc2c(c1)OCO2)c1nc(S(=O)(=O)Cc2ccccc2)ncc1Cl,53*,2,.,7.9*,38*,70*
CCCSc1nnc(-c2ccccc2N)c(=O)[nH]1,104,10,120,11*,90*,28*
COc1ccc(-c2csc(C(O)c3ccc(F)c(F)c3)n2)cc1 (stereo not drawn),94,.,.,0,.,.
O=C(NCCCn1ccnc1)c1cc2c(s1)CCCCC2,100,19,101,0,.,.
Cc1ccc(OCc2nc(C#N)c(NCc3ccc4c(c3)OCO4)o2)cc1,85,7,102,2,.,.
NC(=S)Nc1nccc(-c2cccs2)n1,102,26,127,8.3*,94*,37*
O=[N+]([O-])/C=C\c1ccc(N2CCCC2)c(F)c1,118,.,88,8.6*,19,31*
O=C1O[C@@H](c2ccccc2)C[C@@H](O)C(=O)CCCc2ccccc21,93,.,.,.,.,.
Cc1cc(C)nc(SCc2csc(-c3ccccc3)n2)n1,95,-2,83,7.9*,115*,40*
COc1ccc(S(=O)(=O)N(C)C[C@H]2Oc3c(NC(=O)Nc4c(C)noc4C)cccc3C(=O)N([C@H](C)CO)C[C@@H]2C)cc1,100,2,.,-3,.,.
O=C(Cn1ncc(Cl)c(Cl)c1=O)N1CCOCC1,101,2,93,9.3*,11,7
CC(C)Cn1c(=O)[nH]c(=O)c2c(C(F)(F)F)cc(-c3ccccc3)nc21,96,2,.,7.7*,-4,16*
NC(=O)CSc1nc2cc3c(cc2c(=O)n1CCCC(=O)NCc1ccc2c(c1)OCO2)OCO3,100,7,98,-1,.,.
CCn1c(O)c(/C=C2\C=Nc3ccccc32)sc1=Nc1ccccc1,100,9,112,13*,60*,27*
O=c1c(Cl)c(Cl)cnn1-c1ccccc1,96,.,90,-7,.,.
C/C(=N/NC(=O)c1ccco1)c1cccnc1,100,20,101,5,.,.
C#CCNC(=O)C1=C[C@H](C2CCCCC2)C[C@H](OCc2ccc(CO)cc2)O1,104,0,.,3,.,.
CC(=O)N1CCN(Cc2nc3cc(NC(=O)c4ccc(F)cc4)ccc3n2C)CC1,96,0,99,0,.,.
COc1cc(OC)c(OC)cc1C#N,100,2,101,1,.,.

# Bioassay records (PubChem)
